What was measured:
[1] = biological target: T1, Myotonin-protein kinase (Homo sapiens) (UniProt Q09013); test: Inhibition of human recombinant DMPK1 at 40 nM in presence of ATP by radiometric assay relative to control
T1 sequence (whole entry): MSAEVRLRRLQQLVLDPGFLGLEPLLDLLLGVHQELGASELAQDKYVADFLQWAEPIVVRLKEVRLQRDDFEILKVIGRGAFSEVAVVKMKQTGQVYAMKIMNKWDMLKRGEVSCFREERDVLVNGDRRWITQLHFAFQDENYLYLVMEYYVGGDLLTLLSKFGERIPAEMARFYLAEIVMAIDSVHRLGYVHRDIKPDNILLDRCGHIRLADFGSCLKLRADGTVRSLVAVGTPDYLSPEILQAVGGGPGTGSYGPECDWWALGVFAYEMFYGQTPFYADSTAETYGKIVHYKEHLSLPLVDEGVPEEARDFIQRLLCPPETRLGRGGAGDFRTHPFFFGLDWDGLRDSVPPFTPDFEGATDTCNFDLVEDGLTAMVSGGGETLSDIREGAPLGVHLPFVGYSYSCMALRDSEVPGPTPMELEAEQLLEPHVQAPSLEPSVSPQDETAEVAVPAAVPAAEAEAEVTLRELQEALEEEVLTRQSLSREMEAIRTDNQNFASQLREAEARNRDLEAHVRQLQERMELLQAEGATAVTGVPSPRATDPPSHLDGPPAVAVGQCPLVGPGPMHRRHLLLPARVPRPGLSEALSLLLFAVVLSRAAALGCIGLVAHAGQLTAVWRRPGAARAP

[2] = biological target: Tyrosine-protein kinase JAK1 (Homo sapiens) (UniProt P23458); test: Inhibition of human recombinant JAK1 at 40 nM in presence of ATP by radiometric assay relative to control
[3] = biological target: Serine/threonine-protein kinase 38-like (Homo sapiens) (UniProt Q9Y2H1); test: Inhibition of human recombinant NDR2 at 40 nM in presence of ATP by radiometric assay relative to control
[4] = biological target: Serine/threonine-protein kinase PAK 3 (Homo sapiens) (UniProt O75914); test: Inhibition of human recombinant PAK3 at 500 nM in presence of ATP by radiometric assay relative to control
[5] = biological target: STE20-like serine/threonine-protein kinase (Homo sapiens) (UniProt Q9H2G2); test: Inhibition of human recombinant SLK at 500 nM in presence of ATP by radiometric assay relative to control
[6] = biological target: Myosin light chain kinase, smooth muscle (Homo sapiens) (UniProt Q15746); test: Inhibition of human recombinant smMLCK at 500 nM in presence of ATP by radiometric assay relative to control
[7] = biological target: T2, SNF-related serine/threonine-protein kinase (Homo sapiens) (UniProt Q9NRH2); test: Inhibition of human recombinant SNRK at 500 nM in presence of ATP by radiometric assay relative to control
T2 sequence (whole entry): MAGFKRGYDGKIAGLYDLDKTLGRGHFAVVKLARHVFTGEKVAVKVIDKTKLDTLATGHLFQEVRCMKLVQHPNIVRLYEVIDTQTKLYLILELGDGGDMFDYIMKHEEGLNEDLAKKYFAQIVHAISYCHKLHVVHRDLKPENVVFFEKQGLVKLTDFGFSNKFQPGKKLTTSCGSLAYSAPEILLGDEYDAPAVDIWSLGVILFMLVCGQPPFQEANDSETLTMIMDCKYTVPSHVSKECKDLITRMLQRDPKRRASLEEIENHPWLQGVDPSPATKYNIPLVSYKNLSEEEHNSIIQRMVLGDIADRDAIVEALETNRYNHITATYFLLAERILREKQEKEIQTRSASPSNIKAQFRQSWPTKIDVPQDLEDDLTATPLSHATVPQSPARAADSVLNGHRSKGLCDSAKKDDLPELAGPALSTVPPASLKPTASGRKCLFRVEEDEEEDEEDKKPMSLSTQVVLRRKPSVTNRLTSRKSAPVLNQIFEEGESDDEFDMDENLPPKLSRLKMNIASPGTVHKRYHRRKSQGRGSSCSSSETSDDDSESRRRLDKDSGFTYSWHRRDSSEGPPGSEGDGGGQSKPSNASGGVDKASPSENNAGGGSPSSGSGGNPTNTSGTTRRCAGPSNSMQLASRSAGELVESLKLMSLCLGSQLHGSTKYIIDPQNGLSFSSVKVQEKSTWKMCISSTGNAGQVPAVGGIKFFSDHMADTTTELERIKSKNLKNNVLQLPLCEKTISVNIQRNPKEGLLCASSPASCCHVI

[8] = biological target: Homeodomain-interacting protein kinase 3 (Homo sapiens) (UniProt Q9H422); test: Inhibition of human recombinant HIPK3 at 500 nM related to control ULK1
[9] = biological target: Insulin receptor (Homo sapiens) (UniProt P06213); test: Inhibition of human recombinant INSR at 500 nM related to control ULK1
[10] = biological target: Serine/threonine-protein kinase PAK 2 (Homo sapiens) (UniProt Q13177); test: Inhibition of human recombinant PAK2 at 500 nM related to control ULK1
[11] = biological target: cAMP-dependent protein kinase catalytic subunit beta (Homo sapiens) (UniProt P22694); test: Inhibition of human recombinant PKACbeta at 500 nM related to control ULK1
[12] = biological target: T3, Aurora kinase C (Homo sapiens) (UniProt Q9UQB9); test: Inhibition of human recombinant AurC at 15 nM in presence of ATP by radiometric assay relative to control
T3 sequence (whole entry): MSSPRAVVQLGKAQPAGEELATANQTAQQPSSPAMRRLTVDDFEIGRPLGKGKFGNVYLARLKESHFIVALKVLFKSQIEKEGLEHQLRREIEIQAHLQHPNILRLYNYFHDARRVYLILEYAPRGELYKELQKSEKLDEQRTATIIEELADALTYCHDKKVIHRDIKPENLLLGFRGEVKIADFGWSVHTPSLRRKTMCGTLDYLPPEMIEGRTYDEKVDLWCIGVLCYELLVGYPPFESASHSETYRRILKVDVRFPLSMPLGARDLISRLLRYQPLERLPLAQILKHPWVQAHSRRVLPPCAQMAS
Method in brief: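 Part of a radiometric in vitro activity panel of 327 recombinant human kinases. Each kinase was tested in duplicate at one inhibitor concentration. Activity remaining was expressed as a percentage of the vehicle control, and percent inhibition was taken as 100 minus that value.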

[13] = biological target: Mitogen-activated protein kinase 14 (Homo sapiens) (UniProt Q16539); test: Inhibition of human recombinant p38alpha at 15 nM in presence of ATP by radiometric assay relative to control
[14] = biological target: T3, Aurora kinase C (Homo sapiens); test: Inhibition of human recombinant AurC at 15 nM related to control ULK1
[15] = biological target: Tyrosine-protein kinase Lyn (Homo sapiens) (UniProt P07948); test: Inhibition of human recombinant LYN at 15 nM related to control ULK1
[16] = biological target: T2, SNF-related serine/threonine-protein kinase (Homo sapiens); test: Inhibition of human recombinant SNRK at 15 nM related to control ULK1
[17] = biological target: SRSF protein kinase 1 (Homo sapiens) (UniProt Q96SB4); test: Inhibition of human recombinant SRPK1 at 15 nM related to control ULK1

Sequence of Homeodomain-interacting protein kinase 3 (Homo sapiens) (Q9H422 whole entry, looked up): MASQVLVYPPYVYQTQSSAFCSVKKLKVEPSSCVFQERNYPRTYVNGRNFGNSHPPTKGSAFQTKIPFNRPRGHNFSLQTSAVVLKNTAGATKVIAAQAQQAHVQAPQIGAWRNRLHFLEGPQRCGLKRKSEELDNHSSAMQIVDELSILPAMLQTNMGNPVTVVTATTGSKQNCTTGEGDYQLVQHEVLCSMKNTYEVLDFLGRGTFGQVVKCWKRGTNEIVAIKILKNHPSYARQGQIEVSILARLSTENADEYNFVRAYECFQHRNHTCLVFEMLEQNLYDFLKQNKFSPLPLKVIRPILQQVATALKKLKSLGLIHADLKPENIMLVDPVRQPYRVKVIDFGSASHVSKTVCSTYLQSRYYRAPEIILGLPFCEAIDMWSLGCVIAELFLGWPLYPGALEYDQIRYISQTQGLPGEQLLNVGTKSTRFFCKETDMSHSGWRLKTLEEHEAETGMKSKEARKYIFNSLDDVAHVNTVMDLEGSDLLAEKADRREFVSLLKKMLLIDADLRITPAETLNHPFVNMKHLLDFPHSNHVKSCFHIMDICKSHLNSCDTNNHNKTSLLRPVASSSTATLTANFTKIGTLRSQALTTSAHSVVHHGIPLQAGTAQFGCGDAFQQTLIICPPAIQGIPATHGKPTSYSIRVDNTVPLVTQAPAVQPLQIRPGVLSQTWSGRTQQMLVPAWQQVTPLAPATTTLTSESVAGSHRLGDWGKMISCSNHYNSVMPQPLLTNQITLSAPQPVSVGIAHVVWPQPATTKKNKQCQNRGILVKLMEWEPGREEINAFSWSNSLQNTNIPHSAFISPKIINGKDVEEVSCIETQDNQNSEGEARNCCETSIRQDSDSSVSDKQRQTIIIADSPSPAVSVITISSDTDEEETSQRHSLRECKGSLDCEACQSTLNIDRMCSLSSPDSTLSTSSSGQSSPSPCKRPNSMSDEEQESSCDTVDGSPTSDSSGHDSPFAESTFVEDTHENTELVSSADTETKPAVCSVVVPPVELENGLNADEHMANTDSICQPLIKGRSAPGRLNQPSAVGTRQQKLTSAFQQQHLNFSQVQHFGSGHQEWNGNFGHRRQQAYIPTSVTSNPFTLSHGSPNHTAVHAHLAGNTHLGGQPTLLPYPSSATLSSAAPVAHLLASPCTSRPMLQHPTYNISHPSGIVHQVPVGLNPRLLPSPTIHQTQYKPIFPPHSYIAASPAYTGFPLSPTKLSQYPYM
Sequence of Serine/threonine-protein kinase PAK 2 (Homo sapiens) (Q13177 whole entry): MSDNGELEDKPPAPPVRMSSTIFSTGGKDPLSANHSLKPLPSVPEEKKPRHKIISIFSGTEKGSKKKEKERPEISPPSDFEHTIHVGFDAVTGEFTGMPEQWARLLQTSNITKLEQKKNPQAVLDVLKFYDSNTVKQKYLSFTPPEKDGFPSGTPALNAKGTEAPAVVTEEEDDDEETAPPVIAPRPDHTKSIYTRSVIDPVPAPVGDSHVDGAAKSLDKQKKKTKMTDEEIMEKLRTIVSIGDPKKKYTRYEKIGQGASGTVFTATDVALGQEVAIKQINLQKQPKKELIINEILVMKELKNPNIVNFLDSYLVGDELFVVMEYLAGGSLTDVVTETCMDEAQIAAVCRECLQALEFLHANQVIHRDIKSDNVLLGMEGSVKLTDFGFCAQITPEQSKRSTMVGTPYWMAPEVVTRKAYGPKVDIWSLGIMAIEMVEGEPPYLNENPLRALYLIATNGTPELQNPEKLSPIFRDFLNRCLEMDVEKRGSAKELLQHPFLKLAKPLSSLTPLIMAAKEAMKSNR
Sequence of Mitogen-activated protein kinase 14 (Homo sapiens) (Q16539 whole entry): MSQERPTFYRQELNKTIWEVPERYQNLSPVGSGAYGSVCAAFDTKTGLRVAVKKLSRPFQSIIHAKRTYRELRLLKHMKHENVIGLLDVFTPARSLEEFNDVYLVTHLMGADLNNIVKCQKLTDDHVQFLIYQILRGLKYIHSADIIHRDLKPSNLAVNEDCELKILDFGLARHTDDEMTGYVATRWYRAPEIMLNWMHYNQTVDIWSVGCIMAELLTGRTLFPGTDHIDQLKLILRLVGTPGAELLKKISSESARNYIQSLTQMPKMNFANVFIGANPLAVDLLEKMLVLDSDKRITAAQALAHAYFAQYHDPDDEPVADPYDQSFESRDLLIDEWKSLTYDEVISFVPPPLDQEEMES
Sequence of Tyrosine-protein kinase Lyn (Homo sapiens) (P07948 2-512 limits assumed): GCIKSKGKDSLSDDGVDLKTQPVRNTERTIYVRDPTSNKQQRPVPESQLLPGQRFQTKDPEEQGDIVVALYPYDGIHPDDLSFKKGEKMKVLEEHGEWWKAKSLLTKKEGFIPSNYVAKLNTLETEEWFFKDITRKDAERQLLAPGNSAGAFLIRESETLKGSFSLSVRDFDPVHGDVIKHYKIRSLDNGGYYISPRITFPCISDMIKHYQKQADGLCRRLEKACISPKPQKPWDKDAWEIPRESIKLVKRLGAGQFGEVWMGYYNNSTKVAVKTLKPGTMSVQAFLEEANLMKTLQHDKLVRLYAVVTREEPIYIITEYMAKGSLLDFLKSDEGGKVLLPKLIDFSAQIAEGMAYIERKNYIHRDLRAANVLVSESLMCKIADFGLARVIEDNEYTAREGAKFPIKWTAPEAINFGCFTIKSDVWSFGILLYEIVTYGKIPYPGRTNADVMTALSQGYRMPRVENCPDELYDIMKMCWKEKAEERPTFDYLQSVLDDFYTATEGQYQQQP
Sequence of Serine/threonine-protein kinase 38-like (Homo sapiens) (Q9Y2H1 2-464 limits assumed): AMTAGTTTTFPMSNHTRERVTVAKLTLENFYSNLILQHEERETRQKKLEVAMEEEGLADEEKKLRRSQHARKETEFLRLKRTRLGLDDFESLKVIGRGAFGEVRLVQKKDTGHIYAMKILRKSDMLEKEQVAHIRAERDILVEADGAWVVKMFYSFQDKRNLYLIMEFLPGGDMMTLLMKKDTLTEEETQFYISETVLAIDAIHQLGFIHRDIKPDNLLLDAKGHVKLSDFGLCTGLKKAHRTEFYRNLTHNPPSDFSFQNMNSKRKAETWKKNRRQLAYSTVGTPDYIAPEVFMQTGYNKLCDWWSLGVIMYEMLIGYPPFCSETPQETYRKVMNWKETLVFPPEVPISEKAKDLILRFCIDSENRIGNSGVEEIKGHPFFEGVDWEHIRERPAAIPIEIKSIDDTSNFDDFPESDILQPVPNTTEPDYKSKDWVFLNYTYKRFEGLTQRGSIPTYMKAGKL
Sequence of Myosin light chain kinase, smooth muscle (Homo sapiens) (Q15746 whole entry): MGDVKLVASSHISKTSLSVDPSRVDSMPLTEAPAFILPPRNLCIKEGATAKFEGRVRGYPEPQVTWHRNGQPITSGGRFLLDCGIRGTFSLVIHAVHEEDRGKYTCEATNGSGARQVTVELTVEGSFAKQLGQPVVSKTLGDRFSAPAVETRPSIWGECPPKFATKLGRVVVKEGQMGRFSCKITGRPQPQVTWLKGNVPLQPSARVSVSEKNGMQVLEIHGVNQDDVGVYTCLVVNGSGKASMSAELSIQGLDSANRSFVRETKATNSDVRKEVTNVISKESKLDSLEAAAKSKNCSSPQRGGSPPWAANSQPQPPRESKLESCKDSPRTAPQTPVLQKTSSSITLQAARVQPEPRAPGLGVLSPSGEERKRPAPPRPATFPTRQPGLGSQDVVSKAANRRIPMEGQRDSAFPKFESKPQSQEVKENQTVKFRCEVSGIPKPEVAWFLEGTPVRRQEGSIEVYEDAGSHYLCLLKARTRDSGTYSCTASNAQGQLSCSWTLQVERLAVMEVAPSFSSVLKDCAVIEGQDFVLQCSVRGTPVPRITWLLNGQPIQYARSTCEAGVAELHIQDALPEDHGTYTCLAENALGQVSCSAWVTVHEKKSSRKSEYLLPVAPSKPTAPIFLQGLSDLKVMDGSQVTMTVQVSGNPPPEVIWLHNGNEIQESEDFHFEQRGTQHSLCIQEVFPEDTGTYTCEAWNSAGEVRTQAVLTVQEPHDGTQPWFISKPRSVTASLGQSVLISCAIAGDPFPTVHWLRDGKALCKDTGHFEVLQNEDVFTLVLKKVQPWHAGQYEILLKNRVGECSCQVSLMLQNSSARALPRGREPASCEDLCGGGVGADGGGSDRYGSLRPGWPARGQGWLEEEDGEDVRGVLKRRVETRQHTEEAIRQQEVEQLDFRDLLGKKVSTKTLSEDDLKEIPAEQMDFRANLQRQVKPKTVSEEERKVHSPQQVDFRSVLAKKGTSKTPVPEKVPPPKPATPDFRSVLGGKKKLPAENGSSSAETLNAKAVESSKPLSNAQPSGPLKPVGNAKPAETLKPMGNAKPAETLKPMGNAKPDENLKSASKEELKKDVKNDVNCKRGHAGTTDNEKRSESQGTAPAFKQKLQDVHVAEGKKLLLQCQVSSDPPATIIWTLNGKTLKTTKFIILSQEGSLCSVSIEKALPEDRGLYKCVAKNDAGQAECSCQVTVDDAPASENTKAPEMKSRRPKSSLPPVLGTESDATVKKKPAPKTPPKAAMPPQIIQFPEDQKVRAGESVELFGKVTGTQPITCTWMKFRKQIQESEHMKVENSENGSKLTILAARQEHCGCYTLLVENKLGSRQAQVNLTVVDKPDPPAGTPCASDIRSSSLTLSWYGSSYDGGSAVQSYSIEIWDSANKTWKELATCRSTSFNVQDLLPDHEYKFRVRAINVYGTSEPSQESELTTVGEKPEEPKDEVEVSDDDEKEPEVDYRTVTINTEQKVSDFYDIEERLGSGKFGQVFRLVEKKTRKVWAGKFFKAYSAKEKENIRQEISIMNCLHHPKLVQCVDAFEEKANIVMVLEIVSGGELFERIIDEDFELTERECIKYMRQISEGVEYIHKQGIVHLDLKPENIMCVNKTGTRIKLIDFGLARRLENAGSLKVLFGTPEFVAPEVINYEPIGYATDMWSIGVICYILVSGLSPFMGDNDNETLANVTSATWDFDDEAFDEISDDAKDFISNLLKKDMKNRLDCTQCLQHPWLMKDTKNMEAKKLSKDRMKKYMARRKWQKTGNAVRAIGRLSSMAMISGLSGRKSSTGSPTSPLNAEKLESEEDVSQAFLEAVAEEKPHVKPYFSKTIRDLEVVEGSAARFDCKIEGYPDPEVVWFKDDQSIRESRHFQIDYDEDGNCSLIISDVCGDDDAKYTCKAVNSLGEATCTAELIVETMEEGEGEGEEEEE

With `O=C(N[C@@H](C1CC1)C(F)(F)F)c1cc(-c2cnn3cc(-c4ccc(F)cc4)cnc23)cs1` the inhibition [1] was 5%, the inhibition [2] was 0% and the inhibition [3] was 0%.
In the case of `CNC(=O)c1ccccc1Oc1nc(Nc2cc(OC)c(OC)c(OC)c2)ncc1Br`, the inhibition [4] is reported as 9%, the inhibition [5] is reported as 15% and the inhibition [6] is reported as 5%. The inhibition [7] was 0%, the fold change (FC) [8] was 0.08 and the fold change (FC) [9] was 0. The fold change (FC) [10] was 0.19 and the fold change (FC) [11] was 0.
`CC(C)[C@H](NC(=O)c1cc(-c2cnn3cc(-c4ccc(OCCN5CCCCC5)cc4)cnc23)cs1)C(F)(F)F` was tested, and the inhibition [12] was 8%, the inhibition [13] was 5% and the fold change (FC) [14] was 0.09. It also gave a fold change (FC) [15] of 0.22, a fold change (FC) [16] of 0.09 and a fold change (FC) [17] of 0.
